Reference: ChEMBL document CHEMBL1255395, “Laninamivir prodrug CS-8958, a long-acting neuraminidase inhibitor, shows superior anti-influenza virus activity after a single administration” (Antimicrob Agents Chemother, 2010)
Active and inactive are the calls of the source. The calls are words filed in the database; no cut-off is given here.

Experiments:
Type in all cases: functional, organism-based
[1] = system: Influenza A virus; assay: Antimicrobial activity against H274Y mutant oseltamivir-resistant influenza A virus (A/Yokohama/67/2006 (H1N1)) clone 11 infected in BALB/c mouse assessed as reduction in viral titer in lung at 0.080 mg/kg, itn administered 13 hrs post infection measured after 85 hrs post infection; set-up: dose 0.08 mg/kg
Summary of the method: (§1)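 Female BALB/c mice (5–6 weeks) infected intranasally with clone 11, then given a single intranasal dose in saline at 13 hpi. Lungs from 3 mice per time point were homogenized in PBS with 0.4% BSA and centrifuged at 2,200 × g. Supernatants were titrated by MDCK plaque assay (agar overlay with 1 μg/ml trypsin, 2 days, crystal violet). Reported as log10 PFU/lungs, mean ± SD; detection limit 2.4.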

[2] = system: Influenza A virus; assay: Antimicrobial activity against H274Y mutant oseltamivir-resistant influenza A virus (A/Yokohama/67/2006 (H1N1)) clone 11 infected in BALB/c mouse assessed as reduction in viral titer in lung at 0.080 mg/kg, itn administered 13 hrs post infection measured after 37 hrs post infection; set-up: dose 0.08 mg/kg; summary of the method: as §1
[3] = system: Influenza A virus; assay: Antimicrobial activity against H274Y mutant oseltamivir-resistant influenza A virus (A/Yokohama/67/2006 (H1N1)) clone 11 infected in BALB/c mouse assessed as reduction in viral titer in lung at 0.080 mg/kg, itn administered 13 hrs post infection measured after 61 hrs post infection; set-up: dose 0.08 mg/kg; summary of the method: as §1
[4] = system: Influenza A virus; assay: Antimicrobial activity against H274Y mutant oseltamivir-resistant influenza A virus (A/Yokohama/67/2006 (H1N1)) clone 11 infected in BALB/c mouse assessed as reduction in viral titer in lung at 10 mg/kg, po administered 13 hrs post infection, qd measured after 37 hrs post infection; set-up: dose 10 mg/kg
[5] = system: Influenza A virus; assay: Antimicrobial activity against H274Y mutant oseltamivir-resistant influenza A virus (A/Yokohama/67/2006 (H1N1)) clone 11 infected in BALB/c mouse assessed as reduction in viral titer in lung at 1.0 mg/kg, po administered 13 hrs post infection, qd measured after 37 hrs post infection; set-up: dose 1 mg/kg
[6] = system: Influenza A virus; assay: Antimicrobial activity against H274Y mutant oseltamivir-resistant influenza A virus (A/Yokohama/67/2006 (H1N1)) clone 11 infected in BALB/c mouse assessed as reduction in viral titer in lung at 10 mg/kg, po administered 13 hrs post infection, qd measured after 85 hrs post infection; set-up: dose 10 mg/kg
[7] = system: Influenza A virus; assay: Antimicrobial activity against H274Y mutant oseltamivir-resistant influenza A virus (A/Yokohama/67/2006 (H1N1)) clone 11 infected in BALB/c mouse assessed as reduction in viral titer in lung at 10 mg/kg, po administered 13 hrs post infection, qd measured after 61 hrs post infection; set-up: dose 10 mg/kg
[8] = system: Influenza A virus; assay: Antimicrobial activity against H274Y mutant oseltamivir-resistant influenza A virus (A/Yokohama/67/2006 (H1N1)) clone 11 infected in BALB/c mouse assessed as reduction in viral titer in lung at 1.0 mg/kg, po administered 13 hrs post infection, qd measured after 85 hrs post infection; set-up: dose 1 mg/kg
[9] = system: Influenza A virus; assay: Antimicrobial activity against H274Y mutant oseltamivir-resistant influenza A virus (A/Yokohama/67/2006 (H1N1)) clone 11 infected in BALB/c mouse assessed as reduction in viral titer in lung at 1.0 mg/kg, po administered 13 hrs post infection, qd measured after 61 hrs post infection; set-up: dose 1 mg/kg

Row | Structure (SMILES) | Activity [1] | Activity [2] | Activity [3] | Activity [4] | Activity [5] | Activity [6] | Activity [7] | Activity [8] | Activity [9]
1 | CCCCCCCC(=O)OC[C@@H](O)[C@@H](OC)[C@@H]1OC(C(=O)O)=C[C@H](NC(=N)N)[C@H]1NC(C)=O [LANINAMIVIR OCTANOATE] | Active | Active | Active |  |  |  |  |  | 
2 | CCOC(=O)C1=C[C@@H](OC(CC)CC)[C@H](NC(C)=O)[C@@H](N)C1.O=P(O)(O)O [OSELTAMIVIR PHOSPHATE] |  |  |  | inactive | inactive | inactive | inactive | inactive | inactive
